Results on twelve molecules are retold here after ChEMBL document CHEMBL5543076, “Chromone-based small molecules for multistep shutdown of arachidonate pathway: Simultaneous inhibition of COX-2, 15-LOX and mPGES-1 enzymes” (Eur J Med Chem, 2024).

The target of data set [1] is T1, Prostaglandin G/H synthase 1 (Ovis aries, UniProt P05979).
T1 sequence (P05979 whole entry): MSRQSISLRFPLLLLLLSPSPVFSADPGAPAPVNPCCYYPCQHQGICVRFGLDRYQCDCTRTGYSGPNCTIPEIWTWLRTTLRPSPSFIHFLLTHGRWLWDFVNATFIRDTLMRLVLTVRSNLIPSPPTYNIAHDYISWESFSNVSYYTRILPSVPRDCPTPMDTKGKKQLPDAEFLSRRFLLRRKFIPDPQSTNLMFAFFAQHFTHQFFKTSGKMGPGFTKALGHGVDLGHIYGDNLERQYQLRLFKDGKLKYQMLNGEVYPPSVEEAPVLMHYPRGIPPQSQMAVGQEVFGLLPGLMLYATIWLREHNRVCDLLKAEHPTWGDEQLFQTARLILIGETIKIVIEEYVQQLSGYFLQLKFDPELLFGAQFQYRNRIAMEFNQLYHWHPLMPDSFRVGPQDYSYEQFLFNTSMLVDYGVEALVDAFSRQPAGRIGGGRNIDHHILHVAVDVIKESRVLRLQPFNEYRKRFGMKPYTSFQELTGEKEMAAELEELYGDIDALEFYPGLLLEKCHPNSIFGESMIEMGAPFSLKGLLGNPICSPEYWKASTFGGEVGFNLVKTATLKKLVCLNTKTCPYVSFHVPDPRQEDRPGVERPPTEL
Kind of data set: Inhibition of ovine COX-1 by colorimetric assay. A digest of the protocol:
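Ovine COX-1 enzyme kit, run following the manufacturer's instructions; IC50 reported as mean of three replicates.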

The nature of data set [2]: Inhibition of soybean 15-LOX. Also noted: species or system Glycine max. The procedure, abridged:
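Soybean 15-LOX activity measured with a lipoxygenase inhibitor screening kit per the manufacturer's instructions; IC50 determined.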

A further data set addresses T2, Prostaglandin E synthase (Homo sapiens, UniProt O14684).
T2 sequence (O14684 whole entry): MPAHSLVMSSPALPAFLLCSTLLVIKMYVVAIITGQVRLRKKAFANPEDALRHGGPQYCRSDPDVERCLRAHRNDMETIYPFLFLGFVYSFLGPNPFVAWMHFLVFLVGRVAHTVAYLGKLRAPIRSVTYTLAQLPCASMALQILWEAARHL
Kind of data set: Inhibition of human mPGE2S1 using PGH2 as substrate measured after 5 mins by ELISA method. A digest of the protocol: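 Cell-free assay using microsomes from interleukin-1β-stimulated human A549 lung carcinoma cells as enzyme source. Reaction contained 20 μM PGH2 and 2.5 mM glutathione with serial inhibitor dilutions, 5 min at room temperature. Stopped with SnCl2, which converts leftover PGH2 to PGF2α. PGE2 measured by ELISA; IC50 ± SD from log dose–response curve.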

The subject of another data set is Rattus norvegicus. Kind of data set: Antiinflammatory activity in formalin-induced paw edema in Wistar rat model assessed as reduction in paw edema volume at 5 mg/kg, po administered once daily via gavage by 7 days by vernier caliper method. Format: functional, organism-based. The settings on record: time 7.0 day.
For data set [3], the system named is RAW264.7. The data set is described as follows: Antiinflammatory activity against LPS-induced mouse RAW264.7 cells assessed as downregulation of TNF-alpha level at 50 ug/ml incubated for 24 hrs by RT-PCR analysis relative to control. Format: functional. The note with it: dose 50 µg/ml.
The subject of data set [4] is RAW264.7. The data set is described as follows: Antiinflammatory activity against LPS-induced mouse RAW264.7 cells assessed as downregulation of iNOS level at 50 ug/ml incubated for 24 hrs by RT-PCR analysis relative to control. Format: functional. The note with it: dose 50 µg/ml.
For data set [5], the system named is RAW264.7. Kind of data set: Antiinflammatory activity against LPS-induced mouse RAW264.7 cells assessed as downregulation of IL-1 beta level at 50 ug/ml incubated for 24 hrs by RT-PCR analysis relative to control. Format: functional. The settings on record: dose 50 µg/ml.
For data set [6], the system named is RAW264.7. Kind of data set: Antiinflammatory activity against LPS-induced mouse RAW264.7 cells assessed as downregulation of COX-2 level at 50 ug/ml incubated for 24 hrs by RT-PCR analysis relative to control. The data set is classed as functional. The settings on record: dose 50 µg/ml.
The test system of data set [7] is RAW264.7. The data set is described as follows: Antiinflammatory activity against LPS-induced mouse RAW264.7 cells assessed as upregulation of IL-10 level at 50 ug/ml incubated for 24 hrs by RT-PCR analysis relative to control. Format: functional. The settings on record: dose 50 µg/ml.
For data set [8], the system named is RAW264.7. Kind of data set: Cytotoxicity against mouse RAW264.7 cells measured after 72 hrs by MTT assay. Format: functional, cell-based. A digest of the protocol: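 RAW264.7 cells were seeded at 4 × 10³ per well with compound (100 to 0.4 μg/ml, in DMSO) for 72 h at 37 °C, 5% CO2. MTT (5 mg/ml solution) was added for 4 h, formazan dissolved in DMSO, and absorbance read at 490 nm.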

Data set [9] is described as follows: Toxicity in Wistar rat assessed as effect on gastric ulcer measured after 8 days. The settings on record: in vivo, 192 h, time 8 day. A digest of the protocol:
(§1)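 Female Wistar rats dosed for eight days; stomachs then removed for gross inspection of ulceration and histology on H&E-stained sections.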

Data set [10] can be described thus: Toxicity in Wistar rat assessed as increase in submucosal inflammatory cells measured after 8 days by H and E staining based analysis. The note with it: 192 h, time 8 day. A digest of the protocol: as §1
Data set [11] in a line: Toxicity in Wistar rat assessed as dilation of submucosal blood vessels measured after 8 days by H and E staining based analysis. The note with it: 192 h, time 8 day. The procedure, abridged:
as §1

Data set [12] can be described thus: Toxicity in Wistar rat assessed as effect on epithelium measured after 8 days by H and E staining based analysis. The settings on record: in vivo, 192 h, time 8 day. A digest of the protocol: as §1
Data set [13] can be described thus: Toxicity in Wistar rat assessed as congested vessels measured after 8 days by H and E staining based analysis. The note with it: in vivo, 192 h, time 8 day. A digest of the protocol:
as §1

The nature of data set [14]: Toxicity in Wistar rat assessed as abundant submucosal infiltration measured after 8 days by H and E staining based analysis. The settings on record: in vivo, 192 h, time 8 day. The procedure, abridged: as §1
Data set [15] can be described thus: Toxicity in Wistar rat assessed as effect on ulceration measured after 8 days by H and E staining based analysis. The settings on record: in vivo, 192 h, time 8 day. The procedure, abridged:
as §1

The structures appear in SMILES notation. Active and inactive are the calls of the source. The rule behind the calls is not given here.

On to `COc1ccc2c(=O)c(/C=N/NC(=O)OCc3ccccc3)coc2c1`, for which the values for the IC50 (in [1]; in data set [2]; against Prostaglandin E synthase) were 11.1 µM, 2.39 µM and 2.8 µM, respectively. For the same molecule, the result in the data set on Rattus norvegicus was Active. In addition, the Activity is on record as 32% with RAW264.7 [3]; 32% in the data set on RAW264.7 [4]; 54% in the data set with RAW264.7 [5]; 33% in the data set on RAW264.7 [6]; 43% with RAW264.7 [7]; “Non-Toxic” in [9]. For the same molecule, the Activity result is recorded as “Toxic” in data set [10], “Toxic” in [11] and “Non-Toxic” in data set [12]. In addition, in the data set with RAW264.7 [8], the result was inactive.

Take `O=c1c(O)c(-c2ccc(O)c(O)c2)oc2cc(O)cc(O)c12` [QUERCETIN]: it took 3.34 µM to reach half-maximal inhibition in data set [2] (IC50).

Regarding `COC(=O)N/N=C/c1coc2cc(OC)ccc2c1=O`, the half-inhibitory concentration (IC50) was 6.01 µM in data set [1] and 4.59 µM in data set [2].

`O=C(N/N=C/c1coc2ccccc2c1=O)OCc1ccccc1`: the values for the IC50 (in data set [1]; in data set [2]; at Prostaglandin E synthase) were 12.2 µM, 1.72 µM and 4.1 µM, respectively. Also, the outcome in the data set on Rattus norvegicus was Active. For the same molecule, the Activity in the data set on RAW264.7 [3] was 32%; in the data set on RAW264.7 [4], 32%; in the data set with RAW264.7 [5] it was 54%; in the data set with RAW264.7 [6], 33%; with RAW264.7 [7], 43%; in [9], “Non-Toxic”. Also, the Activity result in data set [12] was “Non-Toxic”; in data set [13], “Toxic”; in data set [14], “Toxic”. Besides, the result in the data set with RAW264.7 [8] was inactive.

Consider `COC(=O)N/N=C/c1coc2ccccc2c1=O`, for which the IC50 in data set [1] stood at 7.43 µM; in [2], 2.77 µM; on Prostaglandin E synthase, 3.7 µM.

For the molecule `CN/N=C/c1coc2ccccc2c1=O`, the values for the IC50 in [1] and in data set [2] were 4.04 µM and 4.44 µM, respectively.

As to `COc1ccc2occ(/C=N/NC(=O)OCc3ccccc3)c(=O)c2c1`, the IC50 in data set [1] is 9.82 µM; in data set [2], 3.05 µM; against Prostaglandin E synthase, 4.9 µM. Moreover, the result with Rattus norvegicus was Active. The Activity in the data set on RAW264.7 [3] was 32%; with RAW264.7 [4], 32%; in the data set with RAW264.7 [5], 54%; in the data set with RAW264.7 [6] it was 33%; with RAW264.7 [7], 43%; in data set [9], “Non-Toxic”. The Activity result in data set [10] was “Toxic”; in data set [11], “Toxic”; in [12], “Non-Toxic”. Besides, the result in the data set on RAW264.7 [8] was inactive.

Take `CN/N=C/c1coc2ccc(OC)cc2c1=O`: the half-maximal inhibitory concentration (IC50) in data set [1] was determined as 8.67 µM; in data set [2], 3.25 µM.

Consider `COC(=O)N/N=C/c1coc2ccc(OC)cc2c1=O`, for which the IC50 came to 6.92 µM in [1] and 4.08 µM in data set [2].

With `Cc1ccc(-c2cc(C(F)(F)F)nn2-c2ccc(S(N)(=O)=O)cc2)cc1` [CELECOXIB], the IC50 against Prostaglandin E synthase is 20.1 µM. For the same molecule, in [15], the Activity entry was “Non-Toxic”.

For `O=C([O-])Cc1ccccc1Nc1c(Cl)cccc1Cl.[Na+]` [DICLOFENAC SODIUM], the Activity entry in data set [12] is reported as “Non-Toxic”; in data set [13], “Toxic”; in data set [14] it was “Toxic”.

For the molecule `CN/N=C/c1coc2cc(OC)ccc2c1=O`, the IC50 in [1] turned out to be 3.62 µM; in [2], 4.31 µM.
